Laboratory results published in ChEMBL document CHEMBL2384977, “Synthesis and biological evaluation of novel styryl benzimidazole derivatives as probes for imaging of neurofibrillary tangles in Alzheimer's disease” (Bioorg Med Chem, 2013).

Columns and labels:
Intestine [1] = experiment: Biodistribution in ddY mouse intestine at 13.2 to 20.6 kBq, iv measured at 60 mins by gamma counting analysis; format: ADME, organism-based; conditions: in vivo, 1 h
In short: (§1)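 Male ddY mice, 5 weeks old, received the 125I-labelled tracer (13.2–20.6 kBq) intravenously in the tail vein, in 100 µL saline containing ethanol. Animals were sacrificed at 2, 10, 30 and 60 min. Tissue radioactivity is expressed as %ID/g, mean (SD) of 5 animals.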

Pancreas [2] = experiment: Biodistribution in ddY mouse pancreas at 13.2 to 20.6 kBq, iv measured at 30 mins by gamma counting analysis; format: ADME, organism-based; conditions: in vivo, 0.5 h; in short: as §1
Intestine [3] = experiment: Biodistribution in ddY mouse intestine at 13.2 to 20.6 kBq, iv measured at 10 mins by gamma counting analysis; format: ADME, organism-based; conditions: in vivo; in short: as §1
Heart [4] = experiment: Biodistribution in ddY mouse heart at 13.2 to 20.6 kBq, iv measured at 60 mins by gamma counting analysis; format: ADME, organism-based; conditions: in vivo, 1 h; in short: as §1
Intestine [5] = experiment: Biodistribution in ddY mouse intestine at 13.2 to 20.6 kBq, iv measured at 30 mins by gamma counting analysis; format: ADME, organism-based; conditions: in vivo, 0.5 h; in short: as §1
Blood [6] = experiment: Biodistribution in ddY mouse blood at 13.2 to 20.6 kBq, iv measured at 10 mins by gamma counting analysis; format: ADME, organism-based; conditions: in vivo; in short: as §1
Liver [7] = experiment: Biodistribution in ddY mouse liver at 13.2 to 20.6 kBq, iv measured at 10 mins by gamma counting analysis; format: ADME, organism-based; conditions: in vivo; in short: as §1
Blood [8] = experiment: Biodistribution in ddY mouse blood at 13.2 to 20.6 kBq, iv measured at 2 mins by gamma counting analysis; format: ADME, organism-based; conditions: in vivo; in short: as §1
Spleen [9] = experiment: Biodistribution in ddY mouse spleen at 13.2 to 20.6 kBq, iv measured at 2 mins by gamma counting analysis; format: ADME, organism-based; conditions: in vivo; in short: as §1
Intestine [10] = experiment: Biodistribution in ddY mouse intestine at 13.2 to 20.6 kBq, iv measured at 2 mins by gamma counting analysis; format: ADME, organism-based; conditions: in vivo; in short: as §1
Liver [11] = experiment: Biodistribution in ddY mouse liver at 13.2 to 20.6 kBq, iv measured at 30 mins by gamma counting analysis; format: ADME, organism-based; conditions: in vivo, 0.5 h; in short: as §1
Kidney [12] = experiment: Biodistribution in ddY mouse kidney at 13.2 to 20.6 kBq, iv measured at 30 mins by gamma counting analysis; format: ADME, organism-based; conditions: in vivo, 0.5 h; in short: as §1
Liver [13] = experiment: Biodistribution in ddY mouse liver at 13.2 to 20.6 kBq, iv measured at 60 mins by gamma counting analysis; format: ADME, organism-based; conditions: in vivo, 1 h; in short: as §1
Kidney [14] = experiment: Biodistribution in ddY mouse kidney at 13.2 to 20.6 kBq, iv measured at 10 mins by gamma counting analysis; format: ADME, organism-based; conditions: in vivo; in short: as §1
Brain [15] = experiment: Biodistribution in ddY mouse brain at 13.2 to 20.6 kBq, iv measured at 2 mins by gamma counting analysis; format: ADME, organism-based; conditions: in vivo; in short: as §1
Kidney [16] = experiment: Biodistribution in ddY mouse kidney at 13.2 to 20.6 kBq, iv measured at 60 mins by gamma counting analysis; format: ADME, organism-based; conditions: in vivo, 1 h; in short: as §1
Lung [17] = experiment: Biodistribution in ddY mouse lung at 13.2 to 20.6 kBq, iv measured at 30 mins by gamma counting analysis; format: ADME, organism-based; conditions: in vivo, 0.5 h; in short: as §1
Blood [18] = experiment: Biodistribution in ddY mouse blood at 13.2 to 20.6 kBq, iv measured at 30 mins by gamma counting analysis; format: ADME, organism-based; conditions: in vivo, 0.5 h; in short: as §1
Heart [19] = experiment: Biodistribution in ddY mouse heart at 13.2 to 20.6 kBq, iv measured at 30 mins by gamma counting analysis; format: ADME, organism-based; conditions: in vivo, 0.5 h; in short: as §1
Spleen [20] = experiment: Biodistribution in ddY mouse spleen at 13.2 to 20.6 kBq, iv measured at 10 mins by gamma counting analysis; format: ADME, organism-based; conditions: in vivo; in short: as §1
Stomach [21] = experiment: Biodistribution in ddY mouse stomach at 13.2 to 20.6 kBq, iv measured per organ at 10 mins by gamma counting analysis; format: ADME, organism-based; conditions: in vivo
In short: (§2)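 Male ddY mice, 5 weeks old, were injected in the tail vein with the 125I tracer (13.2–20.6 kBq) in 100 µL saline containing ethanol. Sacrifice at 2, 10, 30 and 60 min. Stomach radioactivity is expressed as %ID per whole organ, mean (SD) of 5 animals.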

Blood [22] = experiment: Biodistribution in ddY mouse blood at 13.2 to 20.6 kBq, iv measured at 60 mins by gamma counting analysis; format: ADME, organism-based; conditions: in vivo, 1 h; in short: as §1
Lung [23] = experiment: Biodistribution in ddY mouse lung at 13.2 to 20.6 kBq, iv measured at 2 mins by gamma counting analysis; format: ADME, organism-based; conditions: in vivo; in short: as §1
Pancreas [24] = experiment: Biodistribution in ddY mouse pancreas at 13.2 to 20.6 kBq, iv measured at 2 mins by gamma counting analysis; format: ADME, organism-based; conditions: in vivo; in short: as §1
Pancreas [25] = experiment: Biodistribution in ddY mouse pancreas at 13.2 to 20.6 kBq, iv measured at 10 mins by gamma counting analysis; format: ADME, organism-based; conditions: in vivo; in short: as §1
Stomach [26] = experiment: Biodistribution in ddY mouse stomach at 13.2 to 20.6 kBq, iv measured per organ at 60 mins by gamma counting analysis; format: ADME, organism-based; conditions: in vivo, 1 h; in short: as §2
Lung [27] = experiment: Biodistribution in ddY mouse lung at 13.2 to 20.6 kBq, iv measured at 10 mins by gamma counting analysis; format: ADME, organism-based; conditions: in vivo; in short: as §1
Heart [28] = experiment: Biodistribution in ddY mouse heart at 13.2 to 20.6 kBq, iv measured at 2 mins by gamma counting analysis; format: ADME, organism-based; conditions: in vivo; in short: as §1
Lung [29] = experiment: Biodistribution in ddY mouse lung at 13.2 to 20.6 kBq, iv measured at 60 mins by gamma counting analysis; format: ADME, organism-based; conditions: in vivo, 1 h; in short: as §1
Stomach [30] = experiment: Biodistribution in ddY mouse stomach at 13.2 to 20.6 kBq, iv measured per organ at 30 mins by gamma counting analysis; format: ADME, organism-based; conditions: in vivo, 0.5 h; in short: as §2
[31] = 1-Octanol-PBS buffer partition coefficient, log P of the compound at 0.37 MBq after 2 mins by gamma counting analysis; format: physicochemical
Kidney [32] = experiment: Biodistribution in ddY mouse kidney at 13.2 to 20.6 kBq, iv measured at 2 mins by gamma counting analysis; format: ADME, organism-based; conditions: in vivo; in short: as §1
Pancreas [33] = experiment: Biodistribution in ddY mouse pancreas at 13.2 to 20.6 kBq, iv measured at 60 mins by gamma counting analysis; format: ADME, organism-based; conditions: in vivo, 1 h; in short: as §1
Brain [34] = experiment: Biodistribution in ddY mouse brain at 13.2 to 20.6 kBq, iv measured at 60 mins by gamma counting analysis; format: ADME, organism-based; conditions: in vivo, 1 h; in short: as §1
Heart [35] = experiment: Biodistribution in ddY mouse heart at 13.2 to 20.6 kBq, iv measured at 10 mins by gamma counting analysis; format: ADME, organism-based; conditions: in vivo; in short: as §1
Liver [36] = experiment: Biodistribution in ddY mouse liver at 13.2 to 20.6 kBq, iv measured at 2 mins by gamma counting analysis; format: ADME, organism-based; conditions: in vivo; in short: as §1
Brain [37] = experiment: Biodistribution in ddY mouse brain at 13.2 to 20.6 kBq, iv measured at 30 mins by gamma counting analysis; format: ADME, organism-based; conditions: in vivo, 0.5 h; in short: as §1
Stomach [38] = experiment: Biodistribution in ddY mouse stomach at 13.2 to 20.6 kBq, iv measured per organ at 2 mins by gamma counting analysis; format: ADME, organism-based; conditions: in vivo; in short: as §2
Spleen [39] = experiment: Biodistribution in ddY mouse spleen at 13.2 to 20.6 kBq, iv measured at 30 mins by gamma counting analysis; format: ADME, organism-based; conditions: in vivo, 0.5 h; in short: as §1
Brain [40] = experiment: Ratio of drug level in ddY mouse brain at 13.2 to 20.6 kBq, iv measured at 2 mins to drug level in ddY mouse brain at 13.2 to 20.6 kBq, iv measured at 60 mins; format: ADME, organism-based; conditions: in vivo
In short: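 Tail-vein injection of the 125I tracer (13.2–20.6 kBq, saline with ethanol) into male 5-week-old ddY mice. The ratio is brain uptake (%ID/g) at 2 min divided by brain uptake at 60 min, from groups of 5 animals.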

Brain [41] = experiment: Biodistribution in ddY mouse brain at 13.2 to 20.6 kBq, iv measured at 10 mins by gamma counting analysis; format: ADME, organism-based; conditions: in vivo; in short: as §1
Spleen [42] = experiment: Biodistribution in ddY mouse spleen at 13.2 to 20.6 kBq, iv measured at 60 mins by gamma counting analysis; format: ADME, organism-based; conditions: in vivo, 1 h; in short: as §1

Drug uptake (Intestine [1]): 30 % ID/g
Drug uptake (Pancreas [2]): 0.92 % ID/g
Drug uptake (Intestine [3]): 11.5 % ID/g
Drug uptake (Heart [4]): 0.74 % ID/g
Drug uptake (Intestine [5]): 28.4 % ID/g
Drug uptake (Blood [6]): 2.76 % ID/g
Drug uptake (Liver [7]): 23.2 % ID/g
Drug uptake (Blood [8]): 3.65 % ID/g
Drug uptake (Spleen [9]): 5.19 % ID/g
Drug uptake (Intestine [10]): 4.96 % ID/g
Drug uptake (Liver [11]): 16 % ID/g
Drug uptake (Kidney [12]): 3.07 % ID/g
Drug uptake (Liver [13]): 11 % ID/g
Drug uptake (Kidney [14]): 5.85 % ID/g
Drug uptake (Brain [15]): 4.11 % ID/g
Drug uptake (Kidney [16]): 2.02 % ID/g
Drug uptake (Lung [17]): 1.93 % ID/g
Drug uptake (Blood [18]): 2.19 % ID/g
Drug uptake (Heart [19]): 1.28 % ID/g
Drug uptake (Spleen [20]): 4.9 % ID/g
Drug uptake (Stomach [21]): 4.88 %ID
Drug uptake (Blood [22]): 1.37 % ID/g
Drug uptake (Lung [23]): 7.13 % ID/g
Drug uptake (Pancreas [24]): 6.8 % ID/g
Drug uptake (Pancreas [25]): 2.58 % ID/g
Drug uptake (Stomach [26]): 2.97 %ID
Drug uptake (Lung [27]): 3.55 % ID/g
Drug uptake (Heart [28]): 6.68 % ID/g
Drug uptake (Lung [29]): 1.32 % ID/g
Drug uptake (Stomach [30]): 4.65 %ID
logP at 2 min [31]: 2
Drug uptake (Kidney [32]): 11.2 % ID/g
Drug uptake (Pancreas [33]): 0.51 % ID/g
Drug uptake (Brain [34]): 0.14 % ID/g
Drug uptake (Heart [35]): 2.8 % ID/g
Drug uptake (Liver [36]): 19.9 % ID/g
Drug uptake (Brain [37]): 0.36 % ID/g
Drug uptake (Stomach [38]): 2.31 %ID
Drug uptake (Spleen [39]): 3.13 % ID/g
Ratio (Brain [40]): 29.4
Drug uptake (Brain [41]): 1.42 % ID/g
Drug uptake (Spleen [42]): 1.74 % ID/g
SMILES: CNc1ccc(/C=C/c2nc3ccc([125I])cc3[nH]2)cc1
